Results taken from ChEMBL document CHEMBL3351758, “Inhibition of cancer-associated mutant isocitrate dehydrogenases: synthesis, structure-activity relationship, and selective antitumor activity” (J Med Chem, 2014).

Columns and labels:
[1] = Inhibition of neurosphere formation of human BT142 cells by CCK8 assay; type: functional, cell-based
Outline: (§1)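 Neurosphere cultures grown serum-free at 37 °C, 5% CO2 (neurobasal medium, N2/B27, bFGF and EGF 50 ng/mL each, penicillin/streptomycin). BXD lines come from patient-tumour orthotopic xenografts; BT-142 carries endogenous IDH1 R132H and gets extra supplements (PDGF-AA, insulin, transferrin, others). 2000 cells/well were exposed to 0.002, 0.02, 0.2, 2 or 20 μM for up to 13 days. CCK-8 viability was read on days 4, 7, 10 and 13.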

[2] = system: MDCK; experiment: Permeability from basolateral to apical side in MDCK cells expressing MDR1 at 10 uM incubated at 37 degC for 90 mins by LC/MS/MS method; type: ADME, cell-based, Canis lupus familiaris; settings: dog, 1.5 h
Outline: (§2)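 MDCK-MDR1 monolayers were used 3–4 days after seeding on 0.4 μm Transwell filters, only if TEER exceeded 1000 Ω·cm² before and after the run. They were preincubated 30 min in HBSS with 50 mM HEPES, pH ≈ 7.4. Donor got 10 μM compound (final, 0.1% DMSO), then 90 min at 37 °C. Both sides were sampled and quantified by LC-MS/MS SRM. Papp = dQ/dt/(A·C0).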

[3] = Inhibition of neurosphere formation of human BT142 cells at 2 uM by CCK8 assay; type: functional; outline: as §1
[4] = Inhibition of neurosphere formation of […] BXD4687 cells by CCK8 assay; type: functional, cell-based; outline: as §1
[5] = Inhibition of neurosphere formation of […] BXD3752 cells by CCK8 assay; type: functional, cell-based; outline: as §1
[6] = system: MDCK; experiment: Permeability from apical to basolateral side in MDCK cells expressing MDR1 at 10 uM incubated at 37 degC for 90 mins by LC/MS/MS method; type: ADME, cell-based, Canis lupus familiaris; settings: dog, 1.5 h; outline: as §2
[7] = Inhibition of neurosphere formation of human BT142 cells at 20 uM by CCK8 assay; type: functional
Outline: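 BT-142 glioma cells (endogenous IDH1 R132H) grown as neurospheres in serum-free neurobasal/N2/B27 medium with bFGF, EGF, PDGF-AA and other supplements. 2000 cells/well treated for up to 13 days. Viability by CCK-8 at days 4, 7, 10 and 13.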

[8] = system: MDCK; experiment: Efflux ratio, ratio of permeability from basolateral side over apical to basolateral side in MDCK cells expressing MDR1 at 10 uM incubated at 37 degC for 90 mins by LC/MS/MS method; type: ADME, cell-based, Canis lupus familiaris; settings: dog, 1.5 h
Outline: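 MDCK-MDR1 monolayers (passage 24–33, seeded at 60000 cells/cm² on Transwell filters) were used 3–4 days post-seeding if TEER stayed >1000 Ω·cm². After 30 min preincubation in HBSS/50 mM HEPES pH ≈7.4, compound was added to the donor side (10 μM initial, 0.1% DMSO) A→B or B→A, 37 °C, 90 min. LC-MS/MS SRM quantification; Papp = dQ/dt/(A·C0).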

[9] = Inhibition of cell proliferation of human WI38 cells by CCK8 assay; type: functional, cell-based; settings: WI-38
[10] = Cytotoxicity against human HT1080 cells up to 30 uM; type: cell-based; settings: ht-1080
[11] = biological target: Isocitrate dehydrogenase [NADP] cytoplasmic (Homo sapiens, UniProt O75874, R132H); experiment: Inhibition of human IDH1 R132H mutant expressed in Escherichia coli BL21-CodonPlus assessed as reduction in NADPH consumption
[12] = biological target: Isocitrate dehydrogenase [NADP] cytoplasmic (Homo sapiens, UniProt O75874); experiment: Inhibition of wild type human IDH1 expressed in Escherichia coli BL21-CodonPlus assessed as NADPH production
[13] = Selectivity index, ratio of EC50 for human BXD4687 cells to EC50 for human BT142 cells
[14] = Selectivity index, ratio of EC50 for human BXD3752 cells to EC50 for human BT142 cells

Chain of Isocitrate dehydrogenase [NADP] cytoplasmic (Homo sapiens, UniProt O75874, R132H) (O75874 2-414 R132H limits assumed): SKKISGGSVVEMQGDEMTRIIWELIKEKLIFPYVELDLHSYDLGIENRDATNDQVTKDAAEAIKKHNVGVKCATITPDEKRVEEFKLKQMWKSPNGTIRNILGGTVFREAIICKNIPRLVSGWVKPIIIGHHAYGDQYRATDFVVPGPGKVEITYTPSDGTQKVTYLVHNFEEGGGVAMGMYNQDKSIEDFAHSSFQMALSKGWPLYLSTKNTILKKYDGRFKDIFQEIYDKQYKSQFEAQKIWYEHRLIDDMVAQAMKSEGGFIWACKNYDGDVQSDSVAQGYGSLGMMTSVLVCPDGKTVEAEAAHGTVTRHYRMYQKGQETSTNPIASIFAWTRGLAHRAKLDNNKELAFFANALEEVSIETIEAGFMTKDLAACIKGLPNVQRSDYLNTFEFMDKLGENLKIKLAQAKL
Chain of Isocitrate dehydrogenase [NADP] cytoplasmic (Homo sapiens, UniProt O75874) (O75874 whole entry): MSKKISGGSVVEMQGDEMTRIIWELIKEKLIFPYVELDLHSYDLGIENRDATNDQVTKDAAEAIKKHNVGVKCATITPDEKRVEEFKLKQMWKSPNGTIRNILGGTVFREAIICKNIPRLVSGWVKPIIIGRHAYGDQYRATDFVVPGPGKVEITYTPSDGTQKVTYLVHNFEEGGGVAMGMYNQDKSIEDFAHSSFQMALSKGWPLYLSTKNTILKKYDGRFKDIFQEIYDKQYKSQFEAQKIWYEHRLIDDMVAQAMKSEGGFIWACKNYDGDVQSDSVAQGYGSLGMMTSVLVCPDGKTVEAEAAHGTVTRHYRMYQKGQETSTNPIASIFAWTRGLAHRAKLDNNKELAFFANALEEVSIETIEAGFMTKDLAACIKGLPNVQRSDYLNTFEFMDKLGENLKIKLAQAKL

**Q.** Which results are given for `Cc1ccccc1C(C(=O)NC1CCCCC1)N(C(=O)Cn1ccnc1C)c1cccc(F)c1` (configuration not stated)?
**A.** EC50 [1]: > 20 µM; permeability [2]: 10.4 ×10⁻⁶ cm/s; inhibition at 2 µM [3]: 40%; EC50 [4]: > 20 µM; EC50 [5]: > 20 µM; permeability [6]: 0.15 ×10⁻⁶ cm/s; inhibition at 20 µM [7]: 40%; Ratio [8]: 72.6; EC50 [9]: > 50 µM

**Q.** With `Cc1cc(Cc2ccccc2)n(O)c(=O)c1` as the molecule, how does the EC50 [1] read?
**A.** 0.37 µM

**Q.** What about the permeability [2] of the same molecule?
**A.** 6.34 ×10⁻⁶ cm/s

**Q.** And the EC50 [4]?
**A.** 6.8 µM

**Q.** What about the EC50 [5] of the same molecule?
**A.** 5.9 µM

**Q.** What about the permeability [6] of the same molecule?
**A.** 5.45 ×10⁻⁶ cm/s

**Q.** What about the Activity [10] of the same molecule?
**A.** Non-toxic

**Q.** With `Cc1cc(Cc2ccc(O)cc2)n(O)c(=O)c1` as the molecule, how does the Activity [10] read?
**A.** Non-toxic

**Q.** With `O=c1cccc(Cc2ccccc2)n1O` as the molecule, how does the Activity [10] read?
**A.** Non-toxic

**Q.** Which Activity [10] does the source give for `CC(C)c1cc(Cc2ccccc2)n(O)c(=O)c1` here?
**A.** Non-toxic

**Q.** With `Cc1cc(Cc2ccccc2O)n(O)c(=O)c1` as the molecule, how does the Ki [11] read?
**A.** 0.65 µM

**Q.** For `O=c1ccc(CCc2ccccc2)cn1O`, which Ki [11] is on record?
**A.** > 50 µM

**Q.** Which Ki [11] does the source give for `O=c1ccc(CCCc2ccccc2)cn1O` here?
**A.** > 50 µM

**Q.** Which Ki [11] does the source give for `O=c1ccc(Oc2ccccc2)cn1O` here?
**A.** 46 µM

**Q.** For `O=C(NO)c1ccc(=O)n(O)c1`, which Ki [11] is on record?
**A.** > 50 µM

**Q.** With `O=C(NCc1ccccc1)c1ccc(=O)n(O)c1` as the molecule, how does the Ki [11] read?
**A.** > 50 µM

**Q.** Which Ki [11] does the source give for `O=C(Cc1ccccc1)Nc1ccc(=O)n(O)c1` here?
**A.** > 50 µM

**Q.** With `O=c1cccc(-c2ccccc2)n1O` as the molecule, how does the Ki [11] read?
**A.** > 50 µM

**Q.** With `CC(c1ccccc1)c1cccc(=O)n1O` (configuration not stated) as the molecule, how does the Ki [11] read?
**A.** > 50 µM

**Q.** For `O=c1cccc(CCc2ccccc2)n1O`, which Ki [11] is on record?
**A.** 10 µM

**Q.** For `COC(=O)c1ccc(CCc2cccc(=O)n2O)cc1`, which Ki [11] is on record?
**A.** 27 µM

**Q.** Which Ki [11] does the source give for `O=C(NO)c1cccc(=O)n1O` here?
**A.** 4.5 µM

**Q.** And the Ki [12]?
**A.** > 50 µM

**Q.** For `Cc1cc(COc2ccccc2)n(O)c(=O)c1`, which Ki [11] is on record?
**A.** 0.87 µM

**Q.** Which Ki [11] does the source give for `Cc1ccn(O)c(=O)c1Cc1ccccc1` here?
**A.** 9.5 µM

**Q.** For `COc1cccc(Cc2c(C)ccn(O)c2=O)c1`, which Ki [11] is on record?
**A.** 16.2 µM

**Q.** For `Cc1ccn(O)c(=O)c1Cc1cccc(O)c1`, which Ki [11] is on record?
**A.** 13.6 µM

**Q.** With `O=c1cc(O)cc(Cc2ccccc2)n1O` as the molecule, how does the Ki [11] read?
**A.** 0.38 µM

**Q.** And the Activity [10]?
**A.** Non-toxic

**Q.** For `COc1cc(Cc2ccccc2)n(O)c(=O)c1`, which Ki [11] is on record?
**A.** 5.5 µM

**Q.** With `O=c1cc(CO)cc(Cc2ccccc2)n1O` as the molecule, how does the Ki [11] read?
**A.** 5.6 µM

**Q.** Which Ki [11] does the source give for `CC(=O)OCc1cc(Cc2ccccc2)n(O)c(=O)c1` here?
**A.** 4.5 µM

**Q.** Which Ki [11] does the source give for `COc1ccc(Cc2cc(C)cc(=O)n2O)cc1` here?
**A.** 0.56 µM

**Q.** Which results are given for `COc1cccc(Cc2cc(C)cc(=O)n2O)c1`?
**A.** EC50 [1]: 0.63 µM; permeability [2]: 8.88 ×10⁻⁶ cm/s; EC50 [4]: 1.2 µM; Ki [11]: 0.15 µM; EC50 [5]: 2.5 µM; permeability [6]: 5.39 ×10⁻⁶ cm/s; Ki [12]: > 30 µM; Ratio [8]: 1.7; EC50 [9]: > 50 µM; Activity [10]: Non-toxic

**Q.** What does the source list for `Cc1cc(Cc2cccc(O)c2)n(O)c(=O)c1`?
**A.** EC50 [1]: 1.8 µM; EC50 [4]: 7.5 µM; Ki [11]: 0.14 µM; EC50 [5]: 6.2 µM; Ki [12]: > 30 µM; EC50 [9]: > 50 µM; Activity [10]: Non-toxic

**Q.** Which Ki [11] does the source give for `COc1ccccc1Cc1cc(C)cc(=O)n1O` here?
**A.** 0.49 µM

**Q.** Which Ki [11] does the source give for `Cc1cc(Cc2cccc(F)c2)n(O)c(=O)c1` here?
**A.** 2.2 µM

**Q.** For `Cc1cc(Cc2c(F)c(F)c(F)c(F)c2F)n(O)c(=O)c1`, which Ki [11] is on record?
**A.** 2.2 µM

**Q.** For `Cc1cc(Cc2ccc(C#N)cc2)n(O)c(=O)c1`, which Ki [11] is on record?
**A.** 12.5 µM

**Q.** For `Cc1cc(Cc2cccc(C#N)c2)n(O)c(=O)c1`, which Ki [11] is on record?
**A.** 1.6 µM

**Q.** With `Cc1cc(Cc2cccc(C(=O)O)c2)n(O)c(=O)c1` as the molecule, how does the Ki [11] read?
**A.** > 50 µM

**Q.** With `Cc1cc(Cc2cccc(C(N)=O)c2)n(O)c(=O)c1` as the molecule, how does the Ki [11] read?
**A.** 8.5 µM

**Q.** With `Cc1cc(Cc2ccc(C(F)(F)F)cc2)n(O)c(=O)c1` as the molecule, how does the Ki [11] read?
**A.** 3.2 µM

**Q.** For `Cc1cc(C)cc(Cc2cc(C)cc(=O)n2O)c1`, which Ki [11] is on record?
**A.** 3.1 µM

**Q.** With `Cc1cc(Cc2ccsc2)n(O)c(=O)c1` as the molecule, how does the Ki [11] read?
**A.** 0.95 µM

**Q.** Which Ki [11] does the source give for `Cc1cc(Cc2cccc(-c3ccccc3)c2)n(O)c(=O)c1` here?
**A.** 0.6 µM

**Q.** Which Ki [11] does the source give for `Cc1cc(Cc2ccc(Oc3ccccc3)cc2)n(O)c(=O)c1` here?
**A.** 0.75 µM

**Q.** With `Cc1cc(Cc2cccc3ccccc23)n(O)c(=O)c1` as the molecule, how does the Ki [11] read?
**A.** 0.95 µM

**Q.** Which Ki [11] does the source give for `COc1ccc2c(Cc3cc(C)cc(=O)n3O)cccc2c1` here?
**A.** 40.5 µM

**Q.** Which Ki [11] does the source give for `Cc1cc(Cc2cccc3cc(O)ccc23)n(O)c(=O)c1` here?
**A.** 27.5 µM

**Q.** Which Ki [11] does the source give for `Cc1cc(Cc2cc3ccccc3s2)n(O)c(=O)c1` here?
**A.** 22.5 µM

**Q.** Which results are given for `COc1ccc(-c2ccc(Cc3cc(C)cc(=O)n3O)cc2)cc1`?
**A.** EC50 [1]: 0.26 µM; EC50 [4]: 7.6 µM; Ki [11]: 0.34 µM; EC50 [5]: 2.8 µM; Ki [12]: 14 µM; Ratio EC50 [13]: >10; Ratio EC50 [14]: >10; EC50 [9]: > 50 µM; Activity [10]: Non-toxic

**Q.** With `Cc1cc(Cc2ccc(-c3ccc(O)cc3)cc2)n(O)c(=O)c1` as the molecule, how does the EC50 [1] read?
**A.** 0.69 µM

**Q.** And the EC50 [4]?
**A.** 16 µM

**Q.** What about the Ki [11] of the same molecule?
**A.** 0.25 µM

**Q.** And the EC50 [5]?
**A.** 5.1 µM

**Q.** And the Ki [12]?
**A.** 15.2 µM

**Q.** And the EC50 [9]?
**A.** > 50 µM

**Q.** And the Activity [10]?
**A.** Non-toxic

**Q.** With `COc1cccc(-c2ccc(Cc3cc(C)cc(=O)n3O)cc2)c1` as the molecule, how does the Ki [11] read?
**A.** 0.14 µM

**Q.** And the Ki [12]?
**A.** 13 µM

**Q.** What about the Activity [10] of the same molecule?
**A.** Non-toxic

**Q.** With `Cc1cc(Cc2ccc(-c3cccc(O)c3)cc2)n(O)c(=O)c1` as the molecule, how does the Ki [11] read?
**A.** 0.27 µM

**Q.** Which Ki [11] does the source give for `Cc1cc(Cc2cc(-c3ccccc3)cc(-c3ccccc3)c2)n(O)c(=O)c1` here?
**A.** 0.3 µM

**Q.** For `Cc1cc(Cc2ccccc2)n(N)c(=O)c1`, which Ki [11] is on record?
**A.** 3.8 µM

**Q.** Which Ki [11] does the source give for `O=c1ccc(-c2ccccc2)cn1O` [1-HYDROXY-5-PHENYLPYRIDIN-2(1H)-ONE] here?
**A.** 50 µM

**Q.** Which Ki [11] does the source give for `Cc1cc(C2CCCCC2)n(O)c(=O)c1` [CICLOPIROX] here?
**A.** > 50 µM

**Q.** Which Ki [11] does the source give for `Cc1cc(C)n(O)c(=O)c1` [METIPIROX] here?
**A.** > 50 µM

**Q.** With `Cn1nnc2c(C(N)=O)ncn2c1=O` [TEMOZOLOMIDE] as the molecule, how does the EC50 [1] read?
**A.** > 50 µM

**Q.** What about the EC50 [4] of the same molecule?
**A.** > 50 µM

**Q.** And the EC50 [5]?
**A.** > 50 µM
